Assay results published in ChEMBL document CHEMBL3784976 (J Med Chem, 2016).
Calls of active or inactive are those of the source. The rule behind the calls is not given here.

Key:
[1] = target: Sodium-dependent dopamine transporter (Homo sapiens) (UniProt Q01959); test: Displacement of [3H]BTCP from human recombinant dopamine transporter expressed in CHO cells assessed as remaining radioligand binding at 10 uM after 120 mins by scintillation counting method relative to control; type: cell-based
[2] = test system: Rattus norvegicus; test: In vivo inhibition of TRPA1 in Harlan Sprague-Dawley rat model of AITC-induced flinching assessed as unbound plasma concentration based IC50; type: functional, organism-based
In short: (§1)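 Rats were given vehicle (2% HPMC/1% Tween-80) or compound orally at 1, 3, 10 or 30 mg/kg. After 1 h, 0.1% AITC was injected into one left ventral hind paw, and nocifensive flinching was recorded over the first minute. Unbound plasma concentration was measured at 1 h, n = 8 per dose. In vivo IC50/IC90 came from the exposure–response relationship across individual animals.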

[3] = target: Urotensin-2 receptor (Homo sapiens) (UniProt Q9UKP6); test: Displacement of [125I]urotensin-2 from human recombinant urotensin-2 receptor expressed in CHO cells assessed as remaining radioligand binding at 10 uM after 120 mins by scintillation counting method relative to control; type: cell-based
[4] = target: Transient receptor potential cation channel subfamily V member 1 (Homo sapiens, UniProt Q8NER1); test: Antagonist activity at human TRPV1 expressed in CHO cells assessed as inhibition of capsaicin-induced Ca2+ influx up to 10 uM preincubated for 2.5 mins followed by capsaicin addition measured for 1 min by luminescence assay; type: cell-based
Transient receptor potential cation channel subfamily V member 1, sequence (Q8NER1 whole entry): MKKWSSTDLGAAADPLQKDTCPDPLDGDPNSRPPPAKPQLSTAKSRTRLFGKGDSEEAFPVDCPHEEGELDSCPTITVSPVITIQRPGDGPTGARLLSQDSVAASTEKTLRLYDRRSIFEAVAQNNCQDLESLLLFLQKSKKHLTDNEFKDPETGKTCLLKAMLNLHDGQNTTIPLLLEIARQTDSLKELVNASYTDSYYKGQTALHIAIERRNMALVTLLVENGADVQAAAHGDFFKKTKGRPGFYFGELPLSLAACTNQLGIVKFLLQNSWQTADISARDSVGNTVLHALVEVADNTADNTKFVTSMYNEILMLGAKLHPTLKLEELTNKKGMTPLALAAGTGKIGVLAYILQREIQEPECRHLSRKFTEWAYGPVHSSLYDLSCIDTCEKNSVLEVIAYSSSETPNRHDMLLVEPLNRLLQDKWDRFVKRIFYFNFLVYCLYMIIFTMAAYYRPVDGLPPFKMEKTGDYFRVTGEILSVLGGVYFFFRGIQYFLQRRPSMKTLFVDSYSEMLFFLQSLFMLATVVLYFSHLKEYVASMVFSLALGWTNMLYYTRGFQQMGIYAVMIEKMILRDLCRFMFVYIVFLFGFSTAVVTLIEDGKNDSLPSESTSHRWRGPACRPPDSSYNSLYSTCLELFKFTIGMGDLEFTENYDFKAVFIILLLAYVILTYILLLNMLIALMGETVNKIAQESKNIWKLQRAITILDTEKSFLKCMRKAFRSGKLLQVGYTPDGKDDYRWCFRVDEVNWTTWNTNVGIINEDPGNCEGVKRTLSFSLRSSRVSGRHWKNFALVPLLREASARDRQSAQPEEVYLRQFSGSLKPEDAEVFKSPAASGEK

[5] = target: Melanocortin receptor 4 (Homo sapiens) (UniProt P32245); test: Displacement of [125I]NDP-a-MSH from human recombinant MC4 receptor expressed in CHO cells assessed as remaining radioligand binding at 10 uM after 120 mins by scintillation counting method relative to control; type: cell-based
Melanocortin receptor 4 (Homo sapiens), sequence (P32245 whole entry): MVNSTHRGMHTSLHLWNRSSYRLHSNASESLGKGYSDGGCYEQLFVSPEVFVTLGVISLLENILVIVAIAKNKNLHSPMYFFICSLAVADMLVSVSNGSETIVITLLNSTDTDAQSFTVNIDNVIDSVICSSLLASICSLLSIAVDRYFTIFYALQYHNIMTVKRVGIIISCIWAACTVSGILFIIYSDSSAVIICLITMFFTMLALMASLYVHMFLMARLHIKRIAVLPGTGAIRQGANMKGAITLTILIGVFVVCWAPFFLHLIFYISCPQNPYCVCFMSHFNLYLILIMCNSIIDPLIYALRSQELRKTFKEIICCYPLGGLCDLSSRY

[6] = target: Adenosine receptor A2a (Homo sapiens) (UniProt P29274); test: Displacement of [3H]CGS-21680 from human recombinant adenosine A2A receptor expressed in HEK293 cells assessed as remaining radioligand binding at 10 uM after 120 mins by scintillation counting method relative to control; type: cell-based
[7] = target: D(2) dopamine receptor (Homo sapiens) (UniProt P14416); test: Displacement of [3H]methyl-spiperone from human recombinant dopamine D2S receptor expressed in HEK293 cells assessed as remaining radioligand binding at 10 uM after 60 mins by scintillation counting method relative to control; type: cell-based
D(2) dopamine receptor (Homo sapiens), sequence (P14416 whole entry): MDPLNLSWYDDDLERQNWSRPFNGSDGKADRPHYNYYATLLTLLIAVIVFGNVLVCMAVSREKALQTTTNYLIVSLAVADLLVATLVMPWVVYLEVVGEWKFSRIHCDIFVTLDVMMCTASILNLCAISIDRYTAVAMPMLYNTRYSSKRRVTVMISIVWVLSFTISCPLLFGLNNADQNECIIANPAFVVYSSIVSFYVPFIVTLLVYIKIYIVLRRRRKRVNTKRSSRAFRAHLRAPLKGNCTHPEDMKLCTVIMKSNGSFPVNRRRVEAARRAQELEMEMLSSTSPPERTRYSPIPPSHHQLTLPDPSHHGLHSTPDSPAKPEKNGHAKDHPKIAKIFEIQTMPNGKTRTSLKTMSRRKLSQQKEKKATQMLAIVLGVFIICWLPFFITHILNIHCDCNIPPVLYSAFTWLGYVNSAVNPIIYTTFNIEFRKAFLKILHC

[8] = target: Beta-2 adrenergic receptor (Homo sapiens) (UniProt P07550); test: Displacement of (-)-[3H]CGP-12177 from human recombinant adrenergic beta2 receptor expressed in CHO cells assessed as remaining radioligand binding at 10 uM after 120 mins by scintillation counting method relative to control; type: cell-based
Beta-2 adrenergic receptor (Homo sapiens), sequence (P07550 whole entry, looked up): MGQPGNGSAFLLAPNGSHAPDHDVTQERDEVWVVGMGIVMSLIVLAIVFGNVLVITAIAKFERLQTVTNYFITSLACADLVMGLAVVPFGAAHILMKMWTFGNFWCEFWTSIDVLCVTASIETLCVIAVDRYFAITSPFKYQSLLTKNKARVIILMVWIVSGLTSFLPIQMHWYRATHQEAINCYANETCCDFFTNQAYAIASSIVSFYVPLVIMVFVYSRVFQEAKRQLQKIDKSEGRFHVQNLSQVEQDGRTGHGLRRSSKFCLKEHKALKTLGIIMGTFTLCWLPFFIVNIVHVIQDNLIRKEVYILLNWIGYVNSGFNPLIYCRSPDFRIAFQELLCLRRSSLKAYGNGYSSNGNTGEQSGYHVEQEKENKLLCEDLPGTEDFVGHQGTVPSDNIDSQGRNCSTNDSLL

[9] = test system: Jurkat; test: Displacement of [3H]DTG from sigma receptor in human Jurkat cells assessed as remaining radioligand binding at 10 uM after 120 mins by scintillation counting method relative to control; type: cell-based
[10] = target: 5-hydroxytryptamine receptor 1A (Homo sapiens) (UniProt P08908); test: Displacement of [3H]8-OH-DPAT from human recombinant 5HT1A receptor expressed in HEK293 cells assessed as remaining radioligand binding at 10 uM after 60 mins by scintillation counting method relative to control; type: cell-based
5-hydroxytryptamine receptor 1A (Homo sapiens), sequence (P08908 whole entry): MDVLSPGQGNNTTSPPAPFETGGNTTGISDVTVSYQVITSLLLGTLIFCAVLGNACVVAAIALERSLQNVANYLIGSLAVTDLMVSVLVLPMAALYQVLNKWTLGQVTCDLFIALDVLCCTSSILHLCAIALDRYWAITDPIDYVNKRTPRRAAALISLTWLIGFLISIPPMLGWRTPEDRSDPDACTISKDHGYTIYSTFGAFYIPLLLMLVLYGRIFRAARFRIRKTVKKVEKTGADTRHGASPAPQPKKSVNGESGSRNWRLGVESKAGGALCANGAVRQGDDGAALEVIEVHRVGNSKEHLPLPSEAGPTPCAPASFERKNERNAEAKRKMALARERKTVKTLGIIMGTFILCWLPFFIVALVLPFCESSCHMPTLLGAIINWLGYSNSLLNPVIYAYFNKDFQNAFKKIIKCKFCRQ

[11] = target: Transient receptor potential cation channel subfamily A member 1 (Rattus norvegicus, UniProt Q6RI86); test: Antagonist activity at rat TRPA1 expressed in tetracycline-inducible T-REx expression system transfected CHO cells assessed as inhibition of AITC-induced 45Ca2+ uptake preincubated for 1 min followed by AITC addition measured after 12 mins; type: cell-based
[12] = Ratio of unbound plasma concentration in Harlan Sprague-Dawley rat model of AITC-induced flinching at 10 mg/kg, po to IC50 for rat TRPA1 expressed in tetracycline-inducible T-REx expression system transfected CHO cells by 45Ca2+ uptake assay; type: ADME, organism-based; details: in vivo
In short: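 Rats dosed orally at 1, 3, 10 or 30 mg/kg in 2% HPMC/1% Tween-80 vehicle. After 1 h, unbound plasma concentration measured (n = 8 per dose), intraplantar AITC (0.1%) given and flinching scored over the first minute. Unbound concentration divided by in vitro rat TRPA1 45Ca2+ IC50.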

[13] = target: Mu-type opioid receptor (Homo sapiens) (UniProt P35372); test: Displacement of [3H]DAMGO from human recombinant mu opioid receptor expressed in HEK293 cells assessed as remaining radioligand binding at 10 uM after 120 mins by scintillation counting method relative to control; type: cell-based
Mu-type opioid receptor (Homo sapiens), sequence (P35372 whole entry): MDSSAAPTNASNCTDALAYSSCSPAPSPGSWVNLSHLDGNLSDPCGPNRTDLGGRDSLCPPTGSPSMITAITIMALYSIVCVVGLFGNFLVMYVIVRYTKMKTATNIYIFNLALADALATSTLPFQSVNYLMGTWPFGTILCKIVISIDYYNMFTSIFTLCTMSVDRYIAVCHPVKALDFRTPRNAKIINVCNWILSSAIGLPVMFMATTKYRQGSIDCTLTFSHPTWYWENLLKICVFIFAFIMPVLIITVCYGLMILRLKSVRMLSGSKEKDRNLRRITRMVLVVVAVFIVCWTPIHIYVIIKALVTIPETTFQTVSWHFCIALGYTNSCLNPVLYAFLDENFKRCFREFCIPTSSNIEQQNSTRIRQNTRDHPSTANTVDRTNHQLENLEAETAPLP

[14] = species: Rattus norvegicus; test: Antagonist activity at rat TRPV3 assessed as inhibition of 2-APB-induced Ca2+ influx up to 10 uM preincubated for 2.5 mins followed by 2-APB addition measured for 1 min by luminescence assay
[15] = target: Transient receptor potential cation channel subfamily A member 1 (Homo sapiens, UniProt O75762); test: Antagonist activity at human TRPA1 expressed in tetracycline-inducible T-REx expression system transfected CHO cells assessed as inhibition of AITC-induced Ca2+ influx preincubated for 2 mins followed by AITC addition measured for 2 mins by Fluo-4 dye based FLIPR assay; type: cell-based
[16] = target: Histamine H1 receptor (Homo sapiens) (UniProt P35367); test: Displacement of [3H]pyrilamine from human recombinant histamine H1 receptor expressed in HEK293 cells assessed as remaining radioligand binding at 10 uM after 60 mins by scintillation counting method relative to control; type: cell-based
Histamine H1 receptor (Homo sapiens), sequence (P35367 whole entry): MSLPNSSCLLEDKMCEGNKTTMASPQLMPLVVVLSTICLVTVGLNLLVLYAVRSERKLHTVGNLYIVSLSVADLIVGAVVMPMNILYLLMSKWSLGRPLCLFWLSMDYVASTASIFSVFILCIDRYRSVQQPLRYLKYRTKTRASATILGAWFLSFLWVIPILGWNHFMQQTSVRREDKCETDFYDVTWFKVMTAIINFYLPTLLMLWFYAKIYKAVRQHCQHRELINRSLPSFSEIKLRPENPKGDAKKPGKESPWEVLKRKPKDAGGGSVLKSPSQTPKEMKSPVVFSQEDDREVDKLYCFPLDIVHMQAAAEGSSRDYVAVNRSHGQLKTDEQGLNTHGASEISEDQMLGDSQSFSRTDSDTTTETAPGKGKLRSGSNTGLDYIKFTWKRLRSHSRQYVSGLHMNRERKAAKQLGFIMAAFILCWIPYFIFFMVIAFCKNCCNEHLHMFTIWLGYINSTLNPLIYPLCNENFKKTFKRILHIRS

[17] = species: Cavia porcellus; test: Displacement of [3H]NBTI from adenosine transporter in guinea pig cerebral cortex assessed as remaining radioligand binding at 10 uM after 30 mins by scintillation counting method relative to control; type: tissue-based
[18] = Oral bioavailability in rat at 30 mg/kg; type: ADME, organism-based; details: in vivo
In short: (§2)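 Rats dosed orally at 30 mg/kg, or 10 mg/kg for one analogue, in 1% Tween 80/2% HPMC/97% water with methanesulfonic acid, pH 2.2.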

[19] = target: Cholecystokinin receptor type A (Homo sapiens) (UniProt P32238); test: Displacement of [125I]CCK-8s from human recombinant CCK1 receptor expressed in CHO cells assessed as remaining radioligand binding at 10 uM after 60 mins by scintillation counting method relative to control; type: cell-based
Cholecystokinin receptor type A (Homo sapiens), sequence (P32238 whole entry): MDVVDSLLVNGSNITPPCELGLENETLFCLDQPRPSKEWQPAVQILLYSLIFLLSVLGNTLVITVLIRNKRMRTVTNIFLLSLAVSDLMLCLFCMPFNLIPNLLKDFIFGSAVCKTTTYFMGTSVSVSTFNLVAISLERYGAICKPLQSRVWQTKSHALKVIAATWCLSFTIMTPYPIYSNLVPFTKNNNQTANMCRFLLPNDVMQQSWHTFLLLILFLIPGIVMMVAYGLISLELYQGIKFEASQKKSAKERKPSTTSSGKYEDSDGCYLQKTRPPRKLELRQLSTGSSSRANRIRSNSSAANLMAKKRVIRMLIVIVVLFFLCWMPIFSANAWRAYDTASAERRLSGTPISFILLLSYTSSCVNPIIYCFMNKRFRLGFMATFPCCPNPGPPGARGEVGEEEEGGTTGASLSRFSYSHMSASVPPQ

[20] = Tmax in rat at 30 mg/kg, po; type: ADME, organism-based; details: in vivo; in short: as §2
[21] = target: Histamine H3 receptor (Homo sapiens) (UniProt Q9Y5N1); test: Displacement of [3H]Na-Me-histamine from human recombinant histamine H3 receptor expressed in CHO cells assessed as remaining radioligand binding at 10 uM after 60 mins by scintillation counting method relative to control; type: cell-based
Histamine H3 receptor (Homo sapiens), sequence (Q9Y5N1 whole entry): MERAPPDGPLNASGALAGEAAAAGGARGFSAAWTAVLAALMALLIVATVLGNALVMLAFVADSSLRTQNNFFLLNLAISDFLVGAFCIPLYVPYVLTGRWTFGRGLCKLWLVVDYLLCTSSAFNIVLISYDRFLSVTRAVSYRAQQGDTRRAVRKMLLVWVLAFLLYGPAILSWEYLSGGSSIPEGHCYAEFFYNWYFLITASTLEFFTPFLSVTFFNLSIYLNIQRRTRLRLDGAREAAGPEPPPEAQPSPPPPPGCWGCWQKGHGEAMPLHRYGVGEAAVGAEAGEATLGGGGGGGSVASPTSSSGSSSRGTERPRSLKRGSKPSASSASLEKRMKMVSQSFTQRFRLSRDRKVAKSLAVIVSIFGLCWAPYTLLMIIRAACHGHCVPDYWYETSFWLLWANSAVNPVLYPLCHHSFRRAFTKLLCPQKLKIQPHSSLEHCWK

[22] = target: Cytochrome P450 3A4 (Homo sapiens, UniProt P08684); test: Inhibition of CYP3A4 in human liver microsomes using midazolam as substrate by LC-MS/MS analysis in presence of NADPH; type: ADME
[23] = test system: Plasma; test: Unbound plasma concentration in Harlan Sprague-Dawley rat model of AITC-induced flinching at 30 mg/kg, po at 1 hr; type: ADME, organism-based; details: in vivo; in short: as §1
[24] = test system: Rattus norvegicus; test: fCmax in rat at 30 mg/kg, po; type: ADME, organism-based; details: in vivo; in short: as §2
[25] = target: Alpha-1A adrenergic receptor (Homo sapiens) (UniProt P35348); test: Displacement of [3H]prazosin from human recombinant adrenergic alpha1A expressed in CHO cells assessed as remaining radioligand binding at 10 uM after 60 mins by scintillation counting method relative to control; type: cell-based
Alpha-1A adrenergic receptor (Homo sapiens), sequence (P35348 whole entry): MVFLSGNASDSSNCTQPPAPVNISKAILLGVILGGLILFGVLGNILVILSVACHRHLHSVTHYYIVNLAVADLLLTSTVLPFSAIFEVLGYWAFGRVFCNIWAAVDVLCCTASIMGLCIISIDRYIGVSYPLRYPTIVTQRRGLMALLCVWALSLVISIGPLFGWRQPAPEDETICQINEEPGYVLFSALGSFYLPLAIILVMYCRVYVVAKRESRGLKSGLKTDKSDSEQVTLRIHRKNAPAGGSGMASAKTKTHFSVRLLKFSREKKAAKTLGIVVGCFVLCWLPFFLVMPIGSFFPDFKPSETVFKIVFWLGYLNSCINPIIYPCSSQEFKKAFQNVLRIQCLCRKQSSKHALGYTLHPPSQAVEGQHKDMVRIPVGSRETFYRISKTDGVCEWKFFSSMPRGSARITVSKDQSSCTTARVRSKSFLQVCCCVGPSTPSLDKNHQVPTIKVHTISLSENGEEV

[26] = Apparent intrinsic clearance in rat liver microsomes; type: ADME; details: read-out: CLH(app)

SMILES: Cn1cnc2ncn(Cc3nc(CCc4ccc(Cl)cc4)no3)c(=O)c21
- Activity [1]: > 77%
- IC50 [2]: 0.35 µM
- Activity [3]: > 77%
- inhibition [4]: inactive
- Activity [5]: > 77%
- Activity [6]: > 77%
- Activity [7]: > 77%
- Activity [8]: > 77%
- Activity [9]: > 77%
- Activity [10]: > 77%
- IC50 [11]: 0.071 µM
- Ratio [12]: 8.2
- Activity [13]: > 77%
- inhibition [14]: inactive
- IC50 [15]: 0.02 µM
- Activity [16]: > 77%
- Activity [17]: > 77%
- bioavailability [18]: 60%
- Activity [19]: > 77%
- Tmax [20]: 48 min
- Activity [21]: > 77%
- IC50 [22]: > 27 µM
- Cp(f) [23]: 2200 nM
- fCmax [24]: 2.2 µM
- Activity [25]: > 77%
- microsomal CLint [26]: 41 µL/min/mg
